Sampled rows, rich in hits. Any-hit rate of the full collection: about 2.4%.
Runt-CBFb FRET: inhibitors of RUNX1 Runt–CBFb binding, primary screen, biochemical, FRET, Cerulean-Runt, Venus-CBFb, uHTS. AID 1496, 2009. Cerulean-Runt/Venus-CBFb FRET ratio 530/480, 1 h. inhibition, % at 20 µM. 220,000 compounds, 0.46% hits. Runt-related transcription factor 1 (Homo sapiens) + Core-binding factor subunit beta …;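 active = inhibition over about 50% at 20 µM in the single-dose screen, limit read from the data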
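Assay system: Cerulean-Runt domain fusion protein, energy donor; Signal: fluorescence energy transfer, 422 nm excitation, 530/480 nm emission; Timing: 1 h compound exposure, room temperature; Control set: unlabeled CBFb; Medium: Tris buffer pH 7.5 with salts and BSA; Compound: single test concentration of 20 µM, 1% DMSO final; Probe or stimulus: Venus-CBFb 100 nM.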
Runt-SMMHC FRET: inhibitors of RUNX1 Runt–CBFb-SMMHC binding, primary screen, biochemical, FRET, Cerulean-Runt, Venus-CBFb-SMMHC, uHTS; Runt-related transcription factor 1 (Homo sapiens) + Core-binding factor subunit beta …; Cerulean-Runt/Venus-CBFb-SMMHC FRET ratio 530/480, 1 h; inhibition, % at 20 µM; 220,000 compounds, 0.74% hits; AID 1434, 2008;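 active = mean inhibition across duplicate retests at 20 µM reaching about 50%, limit read from the data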;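 also: inhibitors lower the FRET ratio by blocking Runt binding to CBFb-SMMHC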
RanGTP-Impb inh: inhibitors of RanGTP-importin-beta interaction, primary screen, biochemical, FRET, CFP-Ran, YFP-importin-beta, homogeneous. Ran GTPase (GTP-bound) - importin-beta complex. cell-free CFP-Ran/YFP-importin-beta FRET ratio. inhibition, % (no concentration beside the values). 300,000 compounds, 1.1% hits. AID 2216, 2009;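 active = more than half of the replicate wells show a fall in the fluorescence ratio signal beyond about 16%, limit read from the data, passing the limit was not always enough; inconclusive = exactly half of the replicate wells pass the set limit; inactive = fewer than half of replicates pass the limit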
MEX-5 binding: MEX-5 zinc finger RNA-binding disruptors – biochemical, C. elegans, fluorescence polarization, MLPCN library, primary screen; 300,000 compounds, 0.38% hits; Zinc finger protein mex-5 (Caenorhabditis elegans), Q9XUB2; MEX-5/FITC-TCR2 RNA binding; active compounds read low; activity score (negative = inhibition of binding), % at 10 µM; AID 1832, 2009;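 active = inhibition past about -25% in most replicates, and total fluorescence under double the plate's negative control median, limit read from the data; inconclusive = replicates evenly split on the limit, or fluorescence at least double controls; inactive = too little inhibition in most replicates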
Target sequence (Q9XUB2 whole entry, looked up): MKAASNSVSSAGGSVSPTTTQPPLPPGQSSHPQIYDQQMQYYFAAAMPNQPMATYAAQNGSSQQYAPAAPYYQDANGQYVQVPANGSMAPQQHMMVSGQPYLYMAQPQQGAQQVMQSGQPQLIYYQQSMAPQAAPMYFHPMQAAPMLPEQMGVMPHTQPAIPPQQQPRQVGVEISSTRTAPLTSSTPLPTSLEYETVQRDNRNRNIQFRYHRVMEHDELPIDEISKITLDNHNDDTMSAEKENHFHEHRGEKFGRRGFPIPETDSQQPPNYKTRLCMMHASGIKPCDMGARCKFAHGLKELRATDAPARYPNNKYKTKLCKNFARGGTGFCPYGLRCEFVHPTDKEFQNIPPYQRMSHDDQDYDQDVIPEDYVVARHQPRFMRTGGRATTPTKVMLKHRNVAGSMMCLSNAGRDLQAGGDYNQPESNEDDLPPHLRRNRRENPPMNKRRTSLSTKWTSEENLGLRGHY
LANA-H2A inh: blockers of LANA interaction with H2A/H2B – biochemical, FP readout, HTS, primary screen. Protein LANA1 (Human herpesvirus 8 type P (isolate GK18)), Q9QR71. cell-free LANA-H2A/H2B peptide, fluorescence polarization. inhibition, % (no concentration beside the values). 320,000 compounds, 0.6% hits; in the data active = inhibition mostly above about 10%, no sharp cut-off; inactive = mostly below about 6.7%
EBV gp42 block: Epstein-Barr virus gp42 inhibitors, primary screen, biochemical, uHTS, fluorescence polarization | inhibition, % (tested at 21.74 µM) | Glycoprotein 42 (Epstein-Barr virus (strain AG876)), Q1HVG2 | Fluorescence polarization binding assay, mP read-out | 220,000 compounds, 0.42% hits; in the data active = inhibition above about 50%
Target sequence (Q1HVG2 whole entry, looked up): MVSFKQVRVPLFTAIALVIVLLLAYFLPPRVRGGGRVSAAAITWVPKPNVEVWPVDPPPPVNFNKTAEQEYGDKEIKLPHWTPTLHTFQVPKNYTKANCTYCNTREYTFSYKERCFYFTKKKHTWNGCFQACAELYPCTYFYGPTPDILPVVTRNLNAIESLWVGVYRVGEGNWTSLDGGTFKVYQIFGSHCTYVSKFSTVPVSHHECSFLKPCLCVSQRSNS
YIC counter: YIC intramolecular FRET probe signal interference, dose response, counter-screen for RanGTP-importin-beta inhibitor project, biochemical, fluorescence FRET; shares compounds with RanGTP-Impb inh; Purified YIC probe, intramolecular FRET ratio YFP/CFP; IC50, µM; 1,000 compounds, 40% hits; AID 435026, 2010;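 active = fitted half-maximal inhibitory concentration no more than tenfold above the top dose tested; inconclusive = flat fit with 30 to 70% activity, or poor fit; inactive = half-maximal concentration beyond tenfold above the top dose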
Hits are given with their value; 0 = inactive; ? = inconclusive; - = no result shown.

SMILES	Runt-CBFb FRET	Runt-SMMHC FRET	RanGTP-Impb inh	MEX-5 binding	LANA-H2A inh	EBV gp42 block	YIC counter
COc1ccccc1/C=C1\Oc2cc(OC(=O)N3CCOCC3)ccc2C1=O	0	0	0	0	0	0	-
O=C(CNCc1ccco1)Nc1cccc(S(=O)(=O)N2CCCCC2)c1	0	0	0	0	0	0	-
COc1ccc2c(c1)c1ncn(CCN3CCCCC3)c(=O)c1n2C	0	0	0	0	0	0	-
COc1ccc(CCn2c(C)nc3ccccc3c2=O)cc1OC	0	0	23	0	0	0	0
Cc1cc(C(=O)O)ccc1-c1ccc(/C=C2\NC(=O)N(Cc3ccccc3Cl)C2=O)o1	0	68	22	0	0	0	0.91
COc1ccc(CCNc2oc(-c3ccco3)nc2C#N)cc1	0	0	26	0	0	0	0
COc1ccc(OC)c2nc(-c3ccncc3)ccc12	-	-	0	0	0	-	-
CCCn1nc(NS(C)(=O)=O)c2cc3cccc(C)c3nc21	0	0	0	0	0	0	-
CCN1C(=O)/C(=C2\Sc3ccccc3N2CC)OC1=S	0	0	21	0	0	0	36
N=C(N)SCc1nc2ccccc2c(=O)n1-c1ccccc1Cl	0	0	26	0	0	0	0
Cc1nn(-c2ccccc2)c2sc(C(=O)NC3CCCCC3)cc12	0	0	28	0	0	0	0
N#CCCN(C(=O)Nc1ccc(Cl)cc1)c1ccccc1	0	0	96	0	0	0	0
COc1ccc(-n2cnc3cc(NCc4cccs4)ccc32)cc1	0	0	19	0	0	0	0
CC(C)(C)c1ccc(S(=O)(=O)NCC(=O)N2CCN(C(=O)c3ccco3)CC2)cc1	0	0	21	0	0	0	0
CCC1(C(=O)OC)NC(c2cccc(F)c2)C2C(=O)N(C)C(=O)C21 (configuration not stated)	-	-	20	0	0	0	0
Cc1nc2ccc(NC(=O)c3nn(CC(C)C)c(=O)c4ccccc34)cc2s1	0	0	20	0	0	0	0
Cc1nn(CC(=O)NCc2ccc(OC(C)C)cc2)c(=O)c2cc(-c3ccccc3)nn12	-	-	0	0	0	-	-
CC(C)c1cc(N2CCN(C(=O)c3ccco3)CC2)n2c(nc3ccccc32)c1C#N	0	-	?	0	0	0	16
NC(=O)NC(=O)C[n+]1cccc(/C=N/O)c1	0	0	0	0	0	0	-
COc1ccc(CCNc2c3ccccc3nc3ccccc23)cc1OC	110	134	43	0	0	0	14
N#CCCN(C(=O)Nc1ccccc1)c1ccccc1	0	0	0	0	0	0	-
COc1ccc(NC(=O)N2CCCCCC2)cc1	0	0	21	0	0	0	0
Cc1cc(C(=O)N/N=C2\CC(=O)CC(C)(C)C2)n[nH]1	0	0	16	0	0	0	0
COc1ccccc1Nc1c2ccccc2nc2ccccc12	-	-	27	0	0	-	0
OCCC1CN(Cc2cccn2-c2cccnc2)CCN1Cc1ccc(F)cc1 (configuration not stated)	0	0	27	0	0	0	0
SMILES	Runt-CBFb FRET	Runt-SMMHC FRET	RanGTP-Impb inh	MEX-5 binding	LANA-H2A inh	EBV gp42 block	YIC counter
COc1ccccc1OCCn1c(SCC(=O)O)nc2ccccc21	-	-	0	0	0	-	-
CC1C=CCC2C(=O)N(c3ccccc3OC(=O)c3cccs3)C(=O)C12 (configuration not stated)	0	0	22	0	0	0	0
O=C(NCc1cccnc1)c1cccn2c(=O)c3sccc3nc12	0	0	0	0	0	0	-
CCOc1ccc(NS(=O)(=O)c2ccc3c(c2)CCN3C(=O)CCC(=O)O)cc1	0	0	28	0	0	0	0
Cc1c(NS(=O)(=O)c2ccc3c(c2)OCCO3)cccc1-c1nc2cccnc2s1	0	0	0	0	0	0	-
COc1cccc(-n2c(N)c(C(=O)Nc3c(C)n(C)n(-c4ccccc4)c3=O)c3nc4ccccc4nc32)c1	0	0	0	0	0	0	-
CCCS(=O)(=O)c1c(S(=O)(=O)CCC)c2cnccn2c1C(=O)c1ccc(OC)cc1	0	0	0	0	0	0	-
C#CCOc1ccc(C2C3=C(CC(C)(C)CC3=O)N(CC(=O)O)C3=C2C(=O)CC(C)(C)C3)cc1OC	-	-	22	0	0	-	39
CCOC(=O)c1c(C)[nH]c(C(=O)N2CCN(c3ccc(OC)cc3)CC2)c1C	0	0	0	0	0	0	-
CC(=O)OC1C(N2CCCCC2)c2c(ccc(/C=C/C(=O)N3CCCCC3)c2O)OC1(C)C (configuration not stated)	0	0	0	0	0	0	-
CN(CCCNC(=O)c1ccccc1F)CCCNC(=O)c1ccccc1F	-	-	0	0	0	-	-
CC(OC(=O)CN1C(=O)c2ccccc2C1=O)C(=O)NC1CCCC1 (configuration not stated)	-	-	0	0	0	-	-
Cc1ccc(S(=O)(=O)N2CCCCC2CCNC(=O)C(=O)NCc2ccncc2)cc1 (configuration not stated)	-	-	0	0	0	-	-
Cn1cnnc1SCCCN1C(=O)c2cccc3cccc(c23)C1=O	0	0	0	0	0	0	-
COC(=O)Nc1ccc(NC(C)=O)cc1	0	0	17	0	0	0	0
CCOC(=O)C1(CC2CCCCO2)CCN(C(=O)Nc2ccc3c(c2)OCO3)CC1 (configuration not stated)	0	0	22	0	0	0	0
C=CCN1C(=O)/C(=C2/Sc3ccccc3N2CC)SC1=S	-	-	17	-30	0	-	0
O=C(c1cccc(-c2ccco2)c1)N1CCCC(N2CCN(c3ccc(F)cc3)CC2)C1 (configuration not stated)	-	-	0	0	0	-	-
CC(C)(C)CN1CCC(n2nccc2NC(=O)c2ccccc2Cl)CC1	-	-	20	0	0	-	0
COc1ccc(NC(=O)CN2C(=O)CC(C)S(=O)(=O)c3ccccc32)cc1 (configuration not stated)	-	-	18	0	0	-	0
Cn1c(SCc2ccccc2F)nnc1-c1ccccn1	0	0	20	0	0	0	0
COc1ccc(CCn2c(=N)c(S(=O)(=O)c3ccc(C)cc3)cc3c(=O)n4ccccc4nc32)cc1	-	-	0	?	0	-	-

Source: PubChem (several laboratories)
